ChEMBL document CHEMBL1687733, “Topoisomerase I gene mutations at F270 in the large subunit and N184 in the small subunit contribute to the resistance mechanism of the unicellular parasite Leishmania donovani towards 3,3'-diindolylmethane” (Antimicrob Agents Chemother, 2009)
The source made the active and inactive calls.

Key:
[1] = test system: Leishmania donovani; assay: Ratio of antimicrobial activity against drug-resistant Leishmania donovani LdDR50 to antimicrobial activity against wild type Leishmania donovani AG83; format: functional
Method in brief: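 Cells washed twice in PBS, MTT added for 4 h, acidified isopropanol stop for 20 min at room temperature, A570 read. Growth expressed as % of untreated WT OD; three experiments.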

[2] = test system: Leishmania donovani; assay: Inhibition of recombinant Leishmania donovani AG83 topoisomerase 1b-mediated religation of 14-mer/25-mer suicide DNA substrate at 20 uM after […] by PAGE analysis
Method in brief: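 For cleavage, the 5′-32P 14-mer/25-mer suicide substrate (5 nM) was incubated with 0.15 μM reconstituted enzyme at 23°C, with or without 20 μM DIM. Complexes were shifted to 30°C for 2 min. A 300-fold excess of 11-mer acceptor was added for 30, 60 and 120 s. Samples were stopped with 1% SDS, trypsinised, and run on a sequencing gel to read the 23-mer religated product.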

[3] = test system: Leishmania donovani; assay: Effect on recombinant wild type Leishmania donovani AG83 topoisomerase 1b-mediated cleavage of 25-mer duplex oligonucleotide at 20 uM after 30 mins by PAGE analysis
Method in brief: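 The 5′-32P-labelled 25-mer duplex (10 nM) was incubated with 0.2 μM reconstituted WT His-tagged enzyme, a 20-fold molar enzyme excess. DIM was 0 or 5–20 μM, for 30 min. Reactions were stopped with SDS, trypsinised, and run on 12% denaturing polyacrylamide-urea gel with autoradiography. Read-out was the 12-mer cleaved product.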

[4] = test system: Leishmania donovani; assay: Inhibition of recombinant drug-resistant Leishmania donovani LdDR50 topoisomerase 1b large subunit K430N mutant and small subunit N184S mutant-mediated relaxation of supercoiled pBluescript SK(+) DNA at up to 50 uM after 30 mins using ethidium bromide staining
Method in brief: (§1)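 Reconstituted recombinant enzyme (30 fmol) with 90 fmol supercoiled pBluescript SK(+) DNA (3:1 DNA:enzyme), 30 min at 37°C with DIM (1–50 μM for fully mutant enzyme; 10 μM for single-site mutants); 4% DMSO vehicle control. Products on 1% agarose, ethidium bromide (0.5 μg/ml) stained; supercoiled monomer band quantified.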

[5] = Binding affinity to Leishmania donovani small subunit of topoisomerase 1b
[6] = molecular target: DNA topoisomerase I (Leishmania donovani (strain BPK282A1), UniProt E9BRC0, F270L); assay: Binding affinity to recombinant drug-resistant Leishmania donovani LdDR50 topoisomerase 1b large subunit F270L mutant after 24 hrs by equilibrium dialysis method
Method in brief: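 Recombinant His-tagged subunits expressed in E. coli BL21(DE3) pLysS, purified on Ni-NTA then phosphocellulose, reconstituted 1:1. Enzyme 200 μM with DIM 1–20 μM in 20 mM Tris-HCl pH 7.5, 50 mM NaCl, 10 mM MgCl2 for 30 min at 37°C, then dialysed (12–14 kDa cutoff) 24 h at 25°C. Free DIM measured by absorbance (ε 6.6 × 10^4 M−1); KD from saturation plot.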

[7] = test system: Leishmania donovani; assay: Antimicrobial activity against wild type Leishmania donovani AG83 transfected with drug-resistant Leishmania donovani LdDR50 topoisomerase 1 K430N mutant in large subunit and wild type small subunit assessed as inhibition of parasite growth at 20 uM after 24 hrs by MTT assay; format: functional; details: AG83, 24 h
Method in brief: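 WT promastigotes transfected by electroporation with mutant large-subunit (pXG-HYG, hygromycin selection) and/or small-subunit (pXG-GFP2+, G418 selection) topoisomerase I genes. Grown with DIM 1–20 μM for 24 h; MTT read-out, growth as % of optical density of untreated WT parasites.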

[8] = test system: T1, DNA topoisomerase type IB small subunit (Leishmania donovani (strain BPK282A1)), E9B7X3 [N184S]; assay: Effect on recombinant drug-resistant Leishmania donovani LdDR50 topoisomerase 1b small subunit N184S mutant-mediated cleavage of 25-mer duplex oligonucleotide at 5 uM after 30 mins by PAGE analysis
T1 sequence (whole entry): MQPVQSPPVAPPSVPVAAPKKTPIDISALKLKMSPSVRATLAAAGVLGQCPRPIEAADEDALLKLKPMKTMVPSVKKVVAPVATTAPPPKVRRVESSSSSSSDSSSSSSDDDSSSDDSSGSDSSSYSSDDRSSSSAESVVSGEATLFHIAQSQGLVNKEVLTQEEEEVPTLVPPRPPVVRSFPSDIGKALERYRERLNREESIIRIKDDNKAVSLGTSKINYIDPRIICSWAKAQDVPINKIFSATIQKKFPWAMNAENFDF
Method in brief: (§2)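 5′-32P-labelled 25-mer duplex (10 nM) incubated with reconstituted mutant enzyme (0.2 μM, 20-fold molar excess) and DIM 5–20 μM for 30 min (Methods 37°C; legend 23°C). Stopped with SDS, trypsin-treated, resolved on 12% denaturing polyacrylamide-urea gel; cleaved 12-mer detected by autoradiography.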

[9] = test system: Leishmania donovani; assay: Inhibition of recombinant drug-resistant Leishmania donovani LdDR50 topoisomerase 1b large subunit F270L mutant and small subunit N184S mutant-mediated relaxation of supercoiled pBluescript SK(+) DNA at up to 50 uM after 30 mins using ethidium bromide staining; method in brief: as §1
[10] = test system: T2, DNA topoisomerase I (Leishmania donovani (strain BPK282A1)), E9BRC0 [F270L]; assay: Effect on recombinant drug-resistant Leishmania donovani LdDR50 topoisomerase 1b large subunit F270L mutant-mediated cleavage of 25-mer duplex oligonucleotide at 20 uM after 30 mins by PAGE analysis; method in brief: as §2
T2 sequence (whole entry): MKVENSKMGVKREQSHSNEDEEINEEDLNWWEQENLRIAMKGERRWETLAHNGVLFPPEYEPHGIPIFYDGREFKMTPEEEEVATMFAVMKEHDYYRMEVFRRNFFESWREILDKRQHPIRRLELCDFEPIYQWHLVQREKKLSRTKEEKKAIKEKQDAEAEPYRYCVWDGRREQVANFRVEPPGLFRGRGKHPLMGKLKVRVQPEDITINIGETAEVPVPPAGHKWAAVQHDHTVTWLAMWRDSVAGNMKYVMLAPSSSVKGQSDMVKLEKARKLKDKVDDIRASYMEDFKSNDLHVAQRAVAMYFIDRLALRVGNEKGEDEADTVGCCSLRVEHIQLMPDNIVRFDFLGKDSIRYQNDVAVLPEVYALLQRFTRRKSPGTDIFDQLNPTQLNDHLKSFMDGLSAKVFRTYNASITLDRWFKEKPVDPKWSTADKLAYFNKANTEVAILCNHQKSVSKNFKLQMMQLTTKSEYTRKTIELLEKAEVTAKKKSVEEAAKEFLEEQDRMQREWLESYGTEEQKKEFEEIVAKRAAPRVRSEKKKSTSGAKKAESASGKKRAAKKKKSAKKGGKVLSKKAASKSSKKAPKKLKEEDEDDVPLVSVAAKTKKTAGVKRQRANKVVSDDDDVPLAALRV

[11] = test system: Leishmania donovani; assay: Antimicrobial activity against wild type Leishmania donovani AG83 assessed as inhibition of parasite growth after 24 hrs by MTT assay; format: functional, organism-based
Method in brief: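 WT L. donovani promastigotes were harvested in exponential phase and seeded at 2 × 10^6 cells per well. They were exposed to DIM at 1, 5, 10, 15 and 20 μM, washed in PBS, and given MTT (10 μg/ml) for 4 h. Acidified isopropanol stop was followed by A570. Growth was expressed as % of the OD of untreated WT, from three experiments.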

c1ccc2c(Cc3c[nH]c4ccccc34)c[nH]c2c1 [ARUNDINE]
Ratio [1]: 42 | inhibition [2]: Active | Activity [3]: Active | inhibition [4]: Active | Kd [5]: 0.05 µM | Kd [6]: 530 µM | inhibition at 20 µM [7]: 94% | Activity [8]: inactive | inhibition [9]: inactive | Activity [10]: inactive | inhibition [11]: Dose-dependent effect | IC50 ([11]; AG83, 24 h): 1.25 µM
